From ChEMBL document CHEMBL1129666, “Cross-linking and sequence specific alkylation of DNA BY aziridinylquinones. 1. Quinone methides” (J Med Chem, 1996)
pIC50: −log10 of the molar value.

Tests used:
Nucleic Acid [1] = test: Efficiency at pBR322 DNA interstand cross-linking at 100 uM; format: functional; conditions: Escherichia coli
Summary of the method: (§1)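 5'-end-labelled HindIII-linearised pBR322 (~5000 cpm/sample) incubated with compound 2 h at 37 °C, pH 4, in TEA buffer with 2 mM ascorbic acid reduction. Stopped, ethanol-precipitated, denatured 90 °C 2 min in strand separation buffer, run on 0.8% agarose (Tris-acetate, 40 V, 16 h). Autoradiograph densitometry gives percent double-stranded (cross-linked) DNA per lane. Single representative experiment.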

K562 = test: In vitro cytotoxicity against Human Chronic Leukemia K562 cells; format: functional, cell-based
Summary of the method: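 600 cells/well exposed to compound for 2 h, growth measured by MTT with absorbance at 540 and 640 nm. Growth inhibition plotted against concentration, triplicate per concentration.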

Nucleic Acid [2] = test: Efficiency at pBR322 DNA interstand cross-linking at 10 uM; format: functional; conditions: Escherichia coli; summary of the method: as §1

SMILES	Cross linking (Nucleic Acid [1]) [%]	pIC50 (K562)	Cross linking (Nucleic Acid [2]) [%]
CC1=CC(=O)C(N)=CC1=O	0	< 4.82	0
CC1=CC(=O)C(N2CC2)=C(C)C1=O	9	5.92	3
CCC1=CC(=O)C(N2CC2)=CC1=O	57.1	6.22	6.9
CC1=CC(=O)C=CC1=O [Cresoquinone]	0	5.56	0
NC1=CC(=O)C(N)=CC1=O	0	< 4.60	0
CC1=CC(=O)C(C)=C(C)C1=O	0	5.44	0
CC1=CC(=O)C=C(C)C1=O	0	5.90	0
CC1=CC(=O)C(N2CCC2)=CC1=O	0	< 4.60	0
CC1=C(C)C(=O)C(C)=C(C)C1=O [DUROQUINONE]	0	< 4.30	0
CC1=CC(=O)C(N2CC2)=CC1=O	81	7.00	12.2
CC1=C(C)C(=O)C(N2CC2)=CC1=O	4.7	5.89	1.2
CCCC1=CC(=O)C(N2CC2)=CC1=O	13.2	6.22	2.2
CC1=C(C)C(=O)C=CC1=O	0	5.85	0
O=C1C=C(N2CCC2)C(=O)C=C1N1CCC1	0	< 4.40	0
O=C1C=C(N2CC2)C(=O)C=C1N1CC1	100	8.05	100
